# Autophagy mod: autophagy modulators in MEF cells, primary screen, imaging, high-content, MEF GFP-LC3; calls only at 10 µM (by protocol); AID 463193, 2010; 190,000 tested, 0.98% active; MEF GFP-LC3 puncta imaging; test concentration mostly 10 µM;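 active = percentage of spot-positive cells more than 3 SD above its plate mean, without a fluorescence outlier flag or 80% toxicity; inconclusive = no clear call, values can overlap the other calls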;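 note: spot-positive cell cutoff set from DMSO-treated cells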
# Furin inhibitor: human furin inhibitors, primary screen, biochemical, fluorescence intensity; 220,000 tested, 0.061% active; AID 463115, 2010; P09958; purified furin, fluorogenic substrate cleavage; inhibition, % at 20 µM or 30 µM; in the data active = inhibition above about 25%
# Target sequence (P09958 108-714 limits assumed): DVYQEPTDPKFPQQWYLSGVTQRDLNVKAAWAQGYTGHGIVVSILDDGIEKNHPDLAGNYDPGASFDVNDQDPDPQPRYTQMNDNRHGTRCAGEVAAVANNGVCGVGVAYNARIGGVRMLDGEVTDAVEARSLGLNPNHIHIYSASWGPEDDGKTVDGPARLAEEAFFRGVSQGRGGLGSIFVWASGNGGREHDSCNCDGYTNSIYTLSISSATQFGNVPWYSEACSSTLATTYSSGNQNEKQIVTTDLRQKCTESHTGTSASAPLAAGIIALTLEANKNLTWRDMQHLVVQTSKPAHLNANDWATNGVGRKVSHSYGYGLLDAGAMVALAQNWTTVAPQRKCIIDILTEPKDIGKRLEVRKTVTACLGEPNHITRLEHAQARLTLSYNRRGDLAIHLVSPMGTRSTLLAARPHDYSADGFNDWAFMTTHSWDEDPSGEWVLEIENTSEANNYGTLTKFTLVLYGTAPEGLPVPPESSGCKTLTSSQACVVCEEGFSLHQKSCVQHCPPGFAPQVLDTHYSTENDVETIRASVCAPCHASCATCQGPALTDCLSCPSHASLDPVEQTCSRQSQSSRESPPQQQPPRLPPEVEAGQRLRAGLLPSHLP
# INS promoter inh: inhibitors of insulin promoter-driven GFP, primary screen, imaging, TRM-6 cells (human fetal islet line), eGFP reporter, cell count; reporter expression induced with tamoxifen; inhibition, % at 2 µM; 130,000 tested, 0.9% active; AID 1273, 2008;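 active = inhibition above the mean plus 3 SD, with well images judged a real hit on visual review, cut at about 60% in these data, passing the limit was not always enough; inconclusive = inhibition over the cutoff but images rejected on review; inactive = inhibition not above the cutoff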
# Dynein transport: inhibitors of GR-EGFP nuclear translocation, primary screen, dynein cargo transport inhibitor project, imaging, high-content, 3617.4 mouse cells; 220,000 tested, 0.47% active; AID 1381, 2008; z-score, hits read low; test concentration mostly 20 µM; stimulated with dexamethasone, 1 µM; hits give low values;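 active = plate z-score of nuclear minus cytoplasmic receptor signal below a set negative limit, without overly bright fluorescence or cell loss, cut at about -3.5 in these data, passing the limit was not always enough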;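 note: z-score of nuclear minus cytoplasmic ring GR-EGFP intensity difference per well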
#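 Buffer or medium – tet-free medium with charcoal-stripped serum · Signal – automated 10x imaging of fixed Hoechst-stained cells · Also added – dexamethasone agonist, 1.0 µM final, for 30 min · Incubation – induction 48 h, compound 1 h, agonist 30 min · Read-out – GR-EGFP nuclear translocation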
# HSV augment: enhancers of HSV replication in host cells, fold increase, host cell viability. HSV replication augmentation in cells. maximum fold increase. 220,000 tested, 0.005% active; in the data active = maximum fold increase above about 1.5; inconclusive = no clear call, values can overlap the other calls; tested in PC3 cells
# Insulin prom up: insulin promoter activators in MIN6 cells, imaging, high-content screening, mouse beta cells; MIN6 insulin promoter-GFP reporter; hits give high values; z-score at 5 µM; 190,000 tested, 0.3% active;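 active = z-score above 3 at 5 µM with at least 500 cells counted in the well; inconclusive = wells under 500 cells, flagged as cytotoxic or low count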
# Numbers without * were called inactive; i = inactive; ? = inconclusive; . = no result given; + = active, no number. The list is not random: actives were taken first. Their share in the collection is about 2%.
SMILES,Autophagy mod,Furin inhibitor,INS promoter inh,Dynein transport,HSV augment,Insulin prom up
O=C(C1=C[C@H](c2ccc(Br)cc2)C[C@H](OCCCCO)O1)N1CCN(Cc2ccccc2)CC1,i,-23.7,.,-1.84,i,-0.42
CCc1ccc(NC(=O)CN2C(=O)C(=O)N(Cc3ccccc3)C2=O)cc1,i,-20.7,.,-0.377,i,0.3
Cc1cc(C)cc(Nc2nc3c([nH]2)c(=O)n(C)c(=O)n3C)c1,i,-13.8,57.9,-0.0843,i,0.72
Cc1cc(C)c(C)c(S(=O)(=O)N2CCNCC2)c1C,+,-6.6,.,-0.778,i,-0.86
CCOC(=O)c1[nH]c2cc(OC)c(OC)cc2c1NC(=O)CN1CCN(c2ccc(OC)cc2)C(C)C1 (stereo not given),i,-22.7,66.7*,1.34,i,-0.2
O=C(O)CSCCC(=O)Nc1ccc(F)cc1,+,-20.0,.,0.328,i,0.89
CCOC(=O)CCNC(=O)N1CCCC(CNS(=O)(=O)c2cccs2)C1 (stereo not given),i,-10.4,.,2.63,i,-0.54
COC(=O)c1nc2ccc(N3CCOCC3)cc2c(C)c1C(=O)OC,+,-10.3,.,0.232,i,-0.9
CCOC(=O)/C=c1\s/c(=C\c2ccc3cc(OC)ccc3c2)c(=O)n1CC(=O)NCc1ccc2c(c1)OCO2,+,-7.8,-335.3,-0.535,i,0.98
Cc1cc(C)c(C#N)c(Oc2ccc(O)cc2)n1,i,-1.3,-114.3,1.92,i,1.08
Nc1cccc2c1C(=O)N(C(=O)c1cccc(S(=O)(=O)N3CCCC3)c1)C2=O,i,1.9,39.1,2.72,i,3.15*
CCCCN(CCCC)c1nc2ccccc2nc1C(C#N)C(=O)NCCCOC (stereo not given),+,-23.5,-27.8,0.52,i,.
CC1(C)Cc2c(sc3ncnc(N)c23)CO1,i,12.3,82.9*,-0.424,i,-0.38
CCOC(=O)Cc1cnc(NC(=O)CSc2nc(C)c(CC)c(=O)[nH]2)s1,i,-35.7,.,-0.351,i,0.13
N#C/C(=C\c1cn(-c2ccccc2)nc1-c1cc2ccccc2o1)c1nc2ccccc2[nH]1,+,-10.5,-30.0,-0.723,i,1.68
Oc1c(C=Nc2ccccc2Cl)[nH]c2ccccc12,.,-7.7,.,1.77,i,.
O=C(CCc1nc2ccccc2s1)NC1CCOC1=O (stereo not given),.,-11.4,.,0.922,i,-0.56
Cc1ccc(NCCc2ccc(C)nc2)cc1,i,-20.9,75.0*,-0.102,i,-0.85
OCC1(CCOc2ccccc2)CCN(C2Cc3ccccc3C2)CC1,i,-24.1,.,-1.22,i,-1.2
CCc1cc[n+](-c2nc3ccccc3nc2[N-]S(=O)(=O)c2ccc(Br)s2)cc1,+,-12.3,7.7,0.159,i,0.92
Clc1nnc(N/N=C/c2ccccc2)c2ccccc12,i,-17.8,58.1,1.43,i,0.06
O=C(CSc1nc2c(sc3ccccc32)c(=O)n1CCc1ccccc1)NCc1ccco1,+,-11.2,-36.1,-0.0551,i,0.54
COC(=O)c1[nH]c2cc(OC)ccc2c1NC(=O)CCN1CCCCC1,i,34.4*,20.7,1.55,i,-0.45
CCCc1[nH]nc2c1C1(C(=O)N(C(C)C)c3ccccc31)C(C#N)=C(N)O2 (stereo not given),+,-1.8,.,0.228,i,-0.39
Cc1ccc(NC(=S)N/N=C/c2c(C)[nH]c3ccccc23)cc1,+,-23.2,.,-1.12,i,-0.37
SMILES,Autophagy mod,Furin inhibitor,INS promoter inh,Dynein transport,HSV augment,Insulin prom up
CCC(=O)N/N=C/c1ccc(-c2ccc([N+](=O)[O-])cc2)o1,i,2.0,28.6,1.19,i,0.2
CCN1C(=O)/C(=C\c2ccncc2)SC1=Nc1ccc(C)c(C)c1,i,-20.4,28.1,-3.04,i,-1.17
O=C(Nc1nc(-c2ccccn2)cs1)c1ccc(Br)s1,+,-10.7,14.3,-0.613,i,-0.47
c1ccc(COc2ccc(OCCCCN3CCCCC3)cc2)cc1,+,-16.4,.,5.63,i,-1.91
COc1ccc(C(=O)Nn2c(SCC(=O)N3CCC(C)CC3)nc3ccccc3c2=O)cc1,i,-3.2,11.4,1.52,i,.
COc1ccc(O)c(/C=N/NC(=S)Nc2cccnc2)c1,i,-12.4,.,0.104,i,0.1
O=C(c1ccccc1F)N1CCCC(C(=O)N2CCc3ccccc3C2)C1 (stereo not given),.,-13.5,.,0.905,i,-0.14
Cc1ccc(N2CCN(S(=O)(=O)N3CCCCC3)CC2)cc1Cl,i,-13.9,70.3*,0.385,i,0.38
CC(=O)c1cccc(NC(=O)CN2C(=O)C3C4C=CC(C4)C3C2=O)c1 (stereo not given),i,-3.2,13.3,1.2,i,1.53
Cc1c(CCO)sc[n+]1CC(=O)OCCC12CC3CC(CC(C3)C1)C2,i,-19.6,66.7*,-0.368,i,0.17
Cc1nnc(SCC(=O)Nc2ccc3c(c2)OCO3)n(N)c1=O,i,-36.4,.,-0.208,i,0.09
O=[N+]([O-])c1ccc(N/N=C/c2cn(-c3ccccc3)nc2-c2ccccc2)cc1,+,-14.9,-95.8,-2.67,?,.
Cc1cccc(C)c1OCC(O)CN1CCC(CN2C(=O)c3cccc4cccc(c34)C2=O)CC1 (stereo not given),+,-17.3,40.0,0.392,i,-1.01
CCOC(=O)c1ccc(N2C(=O)CC(SCC(N)C(=O)OCC)C2=O)cc1 (stereo not given),i,-12.8,3.7,0.736,i,0.69
CCCCCn1c(CN2CC(C)OC(C)C2)nc2c1c(=O)n(C)c(=O)n2C (stereo not given),i,-26.2,10.0,-0.653,i,-0.36
COC(=O)c1c(NC(=O)CC2Nc3ccccc3NC2=O)sc(C)c1C (stereo not given),+,-21.6,-26.7,-0.529,i,.
Cc1ccc(NC(=O)Cn2nc(C)c(S(=O)(=O)N(C)C)c2C)cc1C,i,-19.2,.,1.91,i,0.15
CCOC(=O)c1ccc(N2C(=O)CC(Sc3nnc(C)s3)C2=O)cc1 (stereo not given),i,2.9,.,-3.53*,i,-0.58
CC(=O)N1CCc2cc(S(=O)(=O)NCCC(=O)N3CCN(Cc4ccccc4)CC3)ccc21,+,-6.6,32.3,3.1,i,-0.66
CN(C)c1ccc(/C=C2\SC(=O)N(CCc3nnc(N)s3)C2=O)cc1,.,-13.3,.,1.85,?,3.27*
O=C(O)c1ccc2c(=O)n(-c3ccccc3F)c(=S)[nH]c2c1,i,-14.4,-35.0,0.667,i,.
Cc1ccc(Cc2cnc(NC(=O)/C(C#N)=C/c3ccc(-c4ccccc4[N+](=O)[O-])o3)s2)cc1,+,-17.4,-27.9,-0.573,.,-0.81
O=C(Nc1cccc(F)c1)NC1CC2CCCC(C1)N2C1CC1 (stereo not given),i,-8.0,18.8,1.64,i,-0.73
